Source: ChEMBL document CHEMBL4477200, “Design, Synthesis, and Preclinical Evaluation of 4-Substituted-5-methyl-furo[2,3-d]pyrimidines as Microtubule Targeting Agents That Are Effective against Multidrug Resistant Cancer Cells” (J Med Chem, 2016)
Calls of active or inactive are those of the source.

Assays:
[1] = test system: EKVX; experiment: Cytotoxicity against human EKVX cells assessed as growth inhibition after 48 hrs by SRB assay; assay type: functional
[2] = test system: OVCAR-8; experiment: Cytotoxicity against human OVCAR8 cells assessed as growth inhibition after 48 hrs by SRB assay; assay type: functional; settings: OVCAR-8, 48 h
[3] = test system: U-251; experiment: Cytotoxicity against human U251 cells assessed as growth inhibition after 48 hrs by SRB assay; assay type: functional; settings: U-251, 48 h
[4] = test system: NCI-H23; experiment: Cytotoxicity against human NCI-H23 cells assessed as growth inhibition after 48 hrs by SRB assay; assay type: functional; settings: NCI-H23, 48 h
[5] = test system: OVCAR-3; experiment: Cytotoxicity against human OVCAR3 cells assessed as growth inhibition after 48 hrs by SRB assay; assay type: functional; settings: OVCAR-3, 48 h
[6] = molecular target: T1, Tubulin (Bos taurus) (UniProt Q6B856+Q862L2+Q862F3); experiment: Displacement of [3H]colchicine from tubulin in bovine brain homogenate at 1 uM incubated for 10 mins by DEAE-cellulose filter assay; assay type: tissue-based
[7] = test system: MCF7; experiment: Cytotoxicity against human MCF7 cells assessed as growth inhibition after 48 hrs by SRB assay; assay type: functional; settings: MCF7, 48 h
[8] = test system: HCT-15; experiment: Cytotoxicity against human HCT15 cells assessed as growth inhibition after 48 hrs by SRB assay; assay type: functional; settings: HCT-15, 48 h
[9] = test system: COLO 205; experiment: Cytotoxicity against human COLO205 cells assessed as growth inhibition after 48 hrs by SRB assay; assay type: functional; settings: COLO 205, 48 h
[10] = test system: SK-OV-3; experiment: Cytotoxicity against human SKOV3 cells assessed as growth inhibition after 48 hrs by SRB assay; assay type: functional, cell-based; settings: SK-OV-3, 48 h
In short: (§1)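 SRB assay; IC50 is the mean of three independent experiments, each run in triplicate. Cells were kept at 37 °C under 5% CO2. HeLa and SK-OV-3 lines (parental and MDR1-M6/6) were grown in Basal Medium Eagle with 10% FBS, 1% GlutaMAX and 50 µg/mL gentamycin. HeLa WTβIII was grown in DMEM with 10% FBS.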

[11] = test system: NCI-H460; experiment: Cytotoxicity against human NCI-H460 cells assessed as growth inhibition after 48 hrs by SRB assay; assay type: functional; settings: NCI-H460, 48 h
[12] = test system: RPMI-8226; experiment: Cytotoxicity against human RPMI8226 cells assessed as growth inhibition after 48 hrs by SRB assay; assay type: functional; settings: RPMI-8226, 48 h
[13] = test system: SR; experiment: Cytotoxicity against human SR cells assessed as growth inhibition after 48 hrs by SRB assay; assay type: functional
[14] = test system: MDA-MB-435; experiment: Cytotoxicity against human MDA-MB-435 cells assessed as growth inhibition after 48 hrs by SRB assay; assay type: functional, cell-based
[15] = test system: OVCAR-5; experiment: Cytotoxicity against human OVCAR5 cells assessed as growth inhibition after 48 hrs by SRB assay; assay type: functional; settings: OVCAR-5, 48 h
[16] = test system: ACHN; experiment: Cytotoxicity against human ACHN cells assessed as growth inhibition after 48 hrs by SRB assay; assay type: functional
[17] = test system: TK-10; experiment: Cytotoxicity against human TK10 cells assessed as growth inhibition after 48 hrs by SRB assay; assay type: functional; settings: TK-10, 48 h
[18] = test system: Hs-578T; experiment: Cytotoxicity against human Hs 578T cells assessed as growth inhibition after 48 hrs by SRB assay; assay type: functional
[19] = test system: HCT-116; experiment: Cytotoxicity against human HCT116 cells assessed as growth inhibition after 48 hrs by SRB assay; assay type: functional; settings: HCT-116, 48 h
[20] = molecular target: T1, Tubulin (Bos taurus); experiment: Inhibition of [3H]colchicine binding to tubulin in bovine brain homogenate at 5 uM incubated for 10 mins by DEAE-cellulose filter assay; assay type: tissue-based
[21] = test system: LOX IMVI; experiment: Cytotoxicity against human LOXIMVI cells assessed as growth inhibition after 48 hrs by SRB assay; assay type: functional
[22] = test system: NCI-H322M; experiment: Cytotoxicity against human NCI-H322M cells assessed as growth inhibition after 48 hrs by SRB assay; assay type: functional
[23] = test system: UO-31; experiment: Cytotoxicity against human UO31 cells assessed as growth inhibition after 48 hrs by SRB assay; assay type: functional; settings: UO-31, 48 h
[24] = test system: A498; experiment: Cytotoxicity against human A498 cells assessed as growth inhibition after 48 hrs by SRB assay; assay type: functional; settings: A498, 48 h
[25] = test system: SK-OV-3; experiment: Antiproliferative activity against multidrug resistant human SKOV3 cells expressing MDR1-M6/6 after 48 hrs by SRB assay; assay type: functional, cell-based; settings: SK-OV-3, 48 h; in short: as §1
[26] = test system: SNB-19; experiment: Cytotoxicity against human SNB19 cells assessed as growth inhibition after 48 hrs by SRB assay; assay type: functional; settings: SNB-19, 48 h
[27] = test system: SK-MEL-5; experiment: Cytotoxicity against human SK-MEL-5 cells assessed as growth inhibition after 48 hrs by SRB assay; assay type: functional; settings: SK-MEL-5, 48 h
[28] = test system: HT-29; experiment: Cytotoxicity against human HT-29 cells assessed as growth inhibition after 48 hrs by SRB assay; assay type: functional; settings: HT-29, 48 h
[29] = test system: KM12; experiment: Cytotoxicity against human KM12 cells assessed as growth inhibition after 48 hrs by SRB assay; assay type: functional; settings: KM12, 48 h
[30] = test system: NCI-H226; experiment: Cytotoxicity against human NCI-H226 cells assessed as growth inhibition after 48 hrs by SRB assay; assay type: functional; settings: NCI-H226, 48 h
[31] = test system: SK-MEL-28; experiment: Cytotoxicity against human SK-MEL-28 cells assessed as growth inhibition after 48 hrs by SRB assay; assay type: functional; settings: SK-MEL-28, 48 h
[32] = test system: SF-295; experiment: Cytotoxicity against human SF295 cells assessed as growth inhibition after 48 hrs by SRB assay; assay type: functional; settings: SF-295, 48 h
[33] = test system: SN12C; experiment: Cytotoxicity against human SN12C cells assessed as growth inhibition after 48 hrs by SRB assay; assay type: functional
[34] = test system: PC-3; experiment: Cytotoxicity against human PC3 cells assessed as growth inhibition after 48 hrs by SRB assay; assay type: functional; settings: PC-3, 48 h
[35] = test system: MDA-MB-435; experiment: Antitumor activity against human MDA-MB-435 cells xenografted in nude mouse assessed as tumor growth inhibition at 60 mg/kg, ip dosed on day 0 to 2 and 50 mg/kg, ip on day 8 relative to control
[36] = test system: Tubulin (Rattus norvegicus); experiment: Induction of microtubule depolymerization in rat A10 cells at 2 times EC50 incubated for 18 hrs by indirect immunofluorescence analysis
[37] = test system: Malme-3M; experiment: Cytotoxicity against human MALME-3M cells assessed as growth inhibition after 48 hrs by SRB assay; assay type: functional
[38] = test system: SF-268; experiment: Cytotoxicity against human SF268 cells assessed as growth inhibition after 48 hrs by SRB assay; assay type: functional; settings: SF-268, 48 h
[39] = test system: SNB-75; experiment: Cytotoxicity against human SNB75 cells assessed as growth inhibition after 48 hrs by SRB assay; assay type: functional; settings: SNB-75, 48 h
[40] = test system: IGROV-1; experiment: Cytotoxicity against human IGROV1 cells assessed as growth inhibition after 48 hrs by SRB assay; assay type: functional; settings: IGROV-1, 48 h
[41] = test system: MOLT-4; experiment: Cytotoxicity against human MOLT4 cells assessed as growth inhibition after 48 hrs by SRB assay; assay type: functional; settings: MOLT-4, 48 h
[42] = test system: CAKI-1; experiment: Cytotoxicity against human Caki1 cells assessed as growth inhibition after 48 hrs by SRB assay; assay type: functional; settings: CAKI-1, 48 h

COc1ccc(N(C)c2ncnc3occ(C)c23)cc1
96%: inhibition [20]
0.0101 µM: GI50 [38]
< 0.01 µM: GI50 [1] | GI50 [2] | GI50 [3] | GI50 [4] | GI50 [5] | GI50 [7] | GI50 [8] | GI50 [9] | GI50 [10] | GI50 [11] | GI50 [12] | GI50 [13] | GI50 [18] | GI50 [19] | GI50 [21] | GI50 [23] | GI50 [24] | GI50 [26] | GI50 [27] | GI50 [28] | GI50 [29] | GI50 [30] | GI50 [31] | GI50 [32] | GI50 [33] | GI50 [34] | GI50 [39] | GI50 [40] | GI50 [41] | GI50 [42]
<0.01 µM: GI50 [14]
0.0753 µM: GI50 [17]
0.0084 µM: IC50 [25]
0.0225 µM: GI50 [16]
71%: inhibition [6]
0.0128 µM: GI50 [15]
> 100 µM: GI50 [22]
0.0387 µM: GI50 [37]
active: TGI [35] | Activity [36]
0.0077 µM: IC50 [10]
